# Assay results from ChEMBL document CHEMBL4513216, “Probing the Open Global Health Chemical Diversity Library for Multistage-Active Starting Points for Next-Generation Antimalarials” (ACS Infect Dis, 2020).
# Experiment: Toxicity liver stage against HepG2, at 10uM
# Format: cell-based
# Parameters: test concentration 10 uM, cell line HepG2-A16-CD81EGFP
# Conditions: human, HepG2-A16-CD81EGFP cells; read-out: INHIBITION
# Outline: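 Uninfected HepG2-A16-CD81EGFP cells, 3 × 10^3 per well, 1536-well, plated on prespotted compound at 10 μM final, parasite-free screening media added to match infected plates; puromycin 10 μM positive, DMSO 0.5% negative; run in parallel with 48 h PbLuc assay at 37 °C, 5% CO2; viability by CellTiter-Glo luminescence, normalized to controls.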
structure (smiles),measurement,value
CC(C)CN1C[C@@H]2OCC(=O)N(Cc3nccn3C)[C@@H]2C1,cytotoxicity at 10 µM,0.174%
O[C@@H]1C[C@@H](c2nc(-c3ccccc3)no2)N(Cc2cccnc2)C1,cytotoxicity at 10 µM,3.69%
CC(=O)N1CCC(N2CCOC[C@H]2c2nc(-c3ccccc3)c[nH]2)CC1,cytotoxicity at 10 µM,1.74%
COC(=O)[C@@H]1CN(S(=O)(=O)c2ccccc2)CCN1S(C)(=O)=O,cytotoxicity at 10 µM,0.471%
COC(=O)[C@@H]1Cc2ncn(C)c2CN1S(=O)(=O)c1ccc(C)cc1,cytotoxicity at 10 µM,2.08%
CCS(=O)(=O)N1CCc2ccc(NC(=O)NC(C)(C)C)cc21,cytotoxicity at 10 µM,-6.69%
CN1CC[C@H](N(Cc2ccccc2)C2COC2)C[C@H](O)C1,cytotoxicity at 10 µM,4.27%
CC(C)CN1CC(O)CN(C(=O)c2cccc(C(F)(F)F)c2)CC1=O (centres undefined),cytotoxicity at 10 µM,-7.08%
Cn1nc(-c2ccccc2)c(Cl)c1C(=O)O,cytotoxicity at 10 µM,-45%
CNC(=O)c1cn(C)c(-c2nc3cc(NC(C)=O)ccc3n2C)c1OC,cytotoxicity at 10 µM,-42.5%
O=C(NCCN1CCOCC1)c1nc2ccccc2c(=O)[nH]1,cytotoxicity at 10 µM,11.3%
O=C(Nc1ccccc1F)C1CN(C(=O)c2ccc3c(c2)OCO3)C1,cytotoxicity at 10 µM,-5.96%
CS(=O)(=O)N1CCc2ccc(=O)n(CC3CCOCC3)c2CC1,cytotoxicity at 10 µM,6.4%
CN(Cc1cccnc1)CC1CC12CCN(Cc1nccs1)CC2 (centres undefined),cytotoxicity at 10 µM,10.2%
O=C(c1ccc(F)cc1)N1C[C@@H]2CN(c3ncccn3)C[C@@H]2C1,cytotoxicity at 10 µM,7.98%
CC(=O)N1C[C@H]2CCCN(c3ncc(C)cn3)[C@H]2C1,cytotoxicity at 10 µM,9.52%
CCS(=O)(=O)N1CCN(C(=O)C(C)C)CC2(CC(=O)N(C)C2)C1 (centres undefined),cytotoxicity at 10 µM,8.4%
Cc1ccoc1C(=O)N1CCCC2(CCCN2S(C)(=O)=O)C1 (centres undefined),cytotoxicity at 10 µM,-143%
O=C(NCC1CC1)[C@H]1CC[C@@H]2[C@@H](CCN2Cc2nccs2)O1,cytotoxicity at 10 µM,6.93%
O=C(O)c1cc(-c2ccccc2)ns1,cytotoxicity at 10 µM,1.91%
CN(C)c1ccc(C(=O)NCC2(c3ccccc3)CCOCC2)cc1,cytotoxicity at 10 µM,6.52%
Cn1cnnc1S(=O)(=O)C1CCN(S(=O)(=O)C2CC2)CC1,cytotoxicity at 10 µM,-9.99%
O=C1CNc2ncnc(Nc3cccc(Cn4cccn4)c3)c2N1,cytotoxicity at 10 µM,19.8%
CSc1ccc(-c2noc(CN(Cc3ccccc3)C(C)C)n2)cc1,cytotoxicity at 10 µM,3.88%
Cc1c(NC(=O)c2cccc(Br)c2)c(C(=O)N(C)C)nn1C,cytotoxicity at 10 µM,2.35%
OC1(c2ccccc2F)CCN(Cc2ccccc2N2CCCC2)CC1,cytotoxicity at 10 µM,13.2%
CCn1ncc(S(=O)(=O)N2CCCC3(CC=CNC3=O)C2)c1C (centres undefined),cytotoxicity at 10 µM,-7.6%
Cc1n[nH]c(C)c1-c1cnc(CC2CCN(C)C2)cn1 (centres undefined),cytotoxicity at 10 µM,-2.11%
Cn1nc(C2CCNC2)c2c(C(=O)NC3CC3)cc(C3CC3)nc21 (centres undefined),cytotoxicity at 10 µM,13.9%
CCC(CC(=O)NS(=O)(=O)C(C)C)c1ccccc1 (centres undefined),cytotoxicity at 10 µM,-49.1%
CC(C)OCc1ccc(CNC(=O)NC2(CO)CCCC2)cc1,cytotoxicity at 10 µM,-48.9%
COCCN1CCC(CNc2cnc3ccccc3n2)CC1,cytotoxicity at 10 µM,-46.6%
CN(Cc1cc(Br)c2c(c1)OCO2)Cc1cscn1,cytotoxicity at 10 µM,-12.2%
Cc1ccc(S(=O)(=O)Cc2nsc(N(C)C)n2)c(C)c1,cytotoxicity at 10 µM,-25.2%
O=C(c1ccccc1O)N1CCn2c(nnc2C(F)(F)F)C1,cytotoxicity at 10 µM,14.6%
Cc1noc(CCCC(=O)N2CCN(C)CC2c2ccccc2)n1 (centres undefined),cytotoxicity at 10 µM,-6.73%
COc1cccc(C2CCCN2C(=O)NCCCn2cccn2)c1 (centres undefined),cytotoxicity at 10 µM,15.5%
Cc1cc2n(n1)CC(CNC1CCN(CCc3ccccc3)CC1)CN2 (centres undefined),cytotoxicity at 10 µM,2.7%
CCNC(=O)N(CCCO)C1CCCc2ccccc21 (centres undefined),cytotoxicity at 10 µM,-11%
CC(C)c1noc(C(C)N2CCN(c3ccc(C#N)cn3)CC2)n1 (centres undefined),cytotoxicity at 10 µM,-2.57%
O=C(c1n[nH]c(=O)c2ccccc12)N1CCCC1Cn1cccn1 (centres undefined),cytotoxicity at 10 µM,-0.743%
COc1cc2c(cc1OC)S(=O)(=O)N(Cc1ccc(C)cc1)C2=O,cytotoxicity at 10 µM,8.74%
CC(=O)Nc1ccc(/C=C/c2ncc(C(=O)O)s2)cc1,cytotoxicity at 10 µM,-3.54%
COCCN(CCOC)c1ncccc1I,cytotoxicity at 10 µM,-2.69%
c1ccc(Cn2ccnc2CNC2CCCOc3ccccc32)cc1 (centres undefined),cytotoxicity at 10 µM,-4.34%
CN(CCc1ccccn1)C(=O)C(O)c1ccc(Br)cc1 (centres undefined),cytotoxicity at 10 µM,-0.779%
CC(C)c1noc(OCc2cccc(C#N)c2)n1,cytotoxicity at 10 µM,-43.6%
CC1CCCN(C(=O)c2ncncc2Cl)C1 (centres undefined),cytotoxicity at 10 µM,8.43%
O=C(Cn1cc(Cl)cn1)N1CCNC1=O,cytotoxicity at 10 µM,-13.2%
CCC1(CNCc2ncc[nH]2)CCCC1,cytotoxicity at 10 µM,-3.09%
Cc1cccc(CNc2nnc(C(C)C)o2)c1,cytotoxicity at 10 µM,12.2%
Cc1cnc(C(=O)N2C[C@H](N3CCOCC3)[C@@H]3OCCC[C@@H]32)cn1,cytotoxicity at 10 µM,-107%
CCOC1COC2(CCN(S(=O)(=O)c3ccc(F)cc3)CC2)C1 (centres undefined),cytotoxicity at 10 µM,-109%
CCS(=O)(=O)N1CC[C@H]2OCC[C@@]2(C(=O)NC)C1,cytotoxicity at 10 µM,-72.6%
C[C@H]1C[C@@H]2CCN(Cc3ccco3)C[C@H]2O1,cytotoxicity at 10 µM,-80.1%
Cn1ccnc1SCCNC(=O)Cn1cnc2ccccc2c1=O,cytotoxicity at 10 µM,-20.7%
O=C(c1cccc(S(=O)(=O)NC[C@@H]2C[C@H](F)CN2)c1)N1CCCCC1,cytotoxicity at 10 µM,3.5%
CCCN1CCCC2(CCN(C(=O)CCCn3cncn3)C2)C1=O (centres undefined),cytotoxicity at 10 µM,-1.84%
OC1(CNCCCN2CCCc3ccccc32)CNCCOC1 (centres undefined),cytotoxicity at 10 µM,13.2%
CCOc1ccc(CN2CCN(CCOC)[C@@H]3CS(=O)(=O)C[C@@H]32)cc1,cytotoxicity at 10 µM,-1.25%
Cc1nc(CN2CCCC(CCc3ccccc3C(F)(F)F)C2)no1 (centres undefined),cytotoxicity at 10 µM,2.79%
NCc1cn(CC2CCCN(C(=O)NCc3ccc(Cl)cc3)C2)nn1 (centres undefined),cytotoxicity at 10 µM,-22%
CC(C)c1noc(CCNC(=O)C2COc3ccccc3C2)n1 (centres undefined),cytotoxicity at 10 µM,-1.24%
CN1CCc2[nH]nc(C(=O)N3CCCC4(CC3)CNC(=O)O4)c2C1 (centres undefined),cytotoxicity at 10 µM,-44.6%
COC[C@@]12CC[C@@H](N3CCOCC3)C[C@H]1CCN(c1ncccc1C)C2,cytotoxicity at 10 µM,-1.33%
O=C(NCC1CCCO1)Nc1nnc(C(F)(F)F)s1 (centres undefined),cytotoxicity at 10 µM,1.72%
Cc1cc(C)n(CC(C)NCc2nc(-c3cccnc3)no2)n1 (centres undefined),cytotoxicity at 10 µM,0.107%
COCC[C@]1(O)CCN(CC(=O)NCc2ccccc2C)C[C@H]1C,cytotoxicity at 10 µM,-5.31%
Cc1nn(C)c(C)c1-c1cc(-c2cc(CC(=O)O)cs2)nc(N)c1C#N,cytotoxicity at 10 µM,0.701%
CCCc1nc(C)cc(N2CCNC(C(=O)Nc3ccc(C)nc3)C2)n1 (centres undefined),cytotoxicity at 10 µM,-48.5%
CCc1ncc(C(=O)N2CCN(c3cnn(C)c(=O)c3)CC2)cn1,cytotoxicity at 10 µM,-8.3%
CN(Cc1n[nH]c2c1CCC2)C(=O)CCc1cc2n(n1)CCNC2,cytotoxicity at 10 µM,-10.5%
COCCN(C)C[C@@H]1CN(C(=O)c2ccc(O)c(Cl)c2)C[C@@H]1CO,cytotoxicity at 10 µM,10.5%
CN1CCCC[C@@H]2[C@H]1[C@@H](c1ccccc1)CCN2C(=O)c1cnccn1,cytotoxicity at 10 µM,-3.81%
COc1ccccc1CC(=O)N1CCC(NCc2ccccn2)CC1,cytotoxicity at 10 µM,-11.5%
CC(C)n1ccnc1CN1CCCN(C(=O)c2cnc[nH]2)CC1,cytotoxicity at 10 µM,-11.9%
Cc1ncccc1CNC1CCCN(Cc2noc(C3CC3)n2)C1 (centres undefined),cytotoxicity at 10 µM,-1.34%
CC(Cn1ccnc1)NC(=O)C1(c2ccccc2)CC1 (centres undefined),cytotoxicity at 10 µM,-5.74%
COc1ccc(CN2CCN(C(=O)c3ccc(C)n3C)CC2)cc1,cytotoxicity at 10 µM,-0.0113%
Cc1csc(N2CCCN(C(=O)c3occc3C)CC2)n1,cytotoxicity at 10 µM,-13.8%
Cc1ncc2c(n1)CN(CC(=O)Nc1ccc(Cl)cn1)CC2,cytotoxicity at 10 µM,-6.19%
CNc1snc(C)c1C(=O)N1CCCC(n2cccn2)C1 (centres undefined),cytotoxicity at 10 µM,-3.81%
COc1ccc(COCC(O)CNC(=O)c2ccc(C#N)cc2)cc1 (centres undefined),cytotoxicity at 10 µM,0.561%
COCc1nc(C(=O)N2CCCC2c2ccc(OC)cc2)cs1 (centres undefined),cytotoxicity at 10 µM,-3.81%
COc1cc(CNC(=O)c2c(C)noc2C(C)C)ccn1,cytotoxicity at 10 µM,-7.9%
COc1cccc(S(=O)(=O)NC(=O)COc2c(C)cccc2C)c1,cytotoxicity at 10 µM,-5.84%
CCN(Cc1ccc2c(c1)OCCO2)S(=O)(=O)N(C)C(C)C,cytotoxicity at 10 µM,-9.21%
O=C(Cc1ccc2c(c1)CCC2)NCCNc1ncccn1,cytotoxicity at 10 µM,-3.93%
CCc1ccc(S(=O)(=O)Nc2cc(OC)c(OC)cc2C(=O)O)s1,cytotoxicity at 10 µM,-7.22%
Cc1ccc(-c2nc(CN3CCc4c(ncn4C)C3)cs2)o1,cytotoxicity at 10 µM,-11.3%
CC(C)c1cc(CNC(=O)N2CCC(Cc3cnn(C)c3)C2)on1 (centres undefined),cytotoxicity at 10 µM,-10.9%
CC(=O)N1CCCN(C(=O)CCc2c(C)noc2C)CC1,cytotoxicity at 10 µM,-6.38%
Cc1cc(C)n(C2CN(CC(O)c3ccc4c(c3)OCO4)C2)n1 (centres undefined),cytotoxicity at 10 µM,-15.7%
O=C(NCc1ccc(-n2cncn2)nc1)c1ccoc1,cytotoxicity at 10 µM,-2.38%
Cc1cccc(CCC(=O)N2CCCC(c3cc(C(N)=O)[nH]n3)C2)c1 (centres undefined),cytotoxicity at 10 µM,-7.1%
Cn1ccc(C(=O)NCc2cccc(N3CCCCC3=O)c2)cc1=O,cytotoxicity at 10 µM,-6.68%
CCN1CCN(Cc2ccnc(-c3cccnc3)n2)CC1,cytotoxicity at 10 µM,-5.23%
Cc1cc(C(=O)N2CCC3(C2)CN(c2ccsc2)C(=O)CN3C)[nH]n1 (centres undefined),cytotoxicity at 10 µM,-75.2%
Cc1ccc(CN2CC[C@H]3CO[C@H](CN4CCN(C)CC4)[C@H]3C2)o1,cytotoxicity at 10 µM,-118%
Cn1nccc1-c1nnn2c1COCC(CNC1CCOCC1)C2 (centres undefined),cytotoxicity at 10 µM,-103%
Cc1noc(C)c1CN1CC[C@H]2OCC[C@@]2(C(=O)NCC2CC2)C1,cytotoxicity at 10 µM,-77.2%
Cc1ccc(Oc2cc(CN)ccn2)cc1C,cytotoxicity at 10 µM,-0.578%
C[C@H]1C[C@H]2CN(Cc3ccccn3)CC[C@@H]2O1,cytotoxicity at 10 µM,-78.2%
NCC1[C@H]2CN(Cc3ccccc3F)C[C@@H]12 (some centres undefined),cytotoxicity at 10 µM,-7.52%
CCS(=O)(=O)N1CCC2(CC1)CN(c1cccnc1)C(=O)CO2,cytotoxicity at 10 µM,-109%
Fc1ccc(CN2CCCn3cnc(COCC4CC4)c3C2)cc1,cytotoxicity at 10 µM,7.43%
Cc1ccc2c(c1)CN(C(=O)c1cccnc1)C(CN(C)C)CO2 (centres undefined),cytotoxicity at 10 µM,-25.5%
O=C1NCC[C@]12CN(Cc1nccs1)C[C@H]2c1ccccc1,cytotoxicity at 10 µM,11%
CSCCCN1C[C@@H]2CC[C@H]1CN(Cc1[nH]cnc1C)C2,cytotoxicity at 10 µM,1.2%
